In ChEMBL document CHEMBL4725283, “Selective Peptidomimetic Inhibitors of NTMT1/2: Rational Design, Synthesis, Characterization, and Crystallographic Studies” (J Med Chem, 2020):
pKd: −log10 of the molar value. Active and inactive are the calls of the source. No cut-off for these calls is given here.

Key:
Homo sapiens [1] = species: Homo sapiens; test: Selectivity for human NTMT2 over human EZH1 complex at 100 uM
How it was run: (§1)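 Single-point panel screen against 41 PKMTs, PRMTs, DNMTs and NTMT1/2. Each compound was tested at 100 µM, in duplicate (n=2).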

Homo sapiens [2] = species: Homo sapiens; test: Selectivity for human NTMT2 over human PRDMT1 at 100 uM; how it was run: as §1
Homo sapiens [3] = species: Homo sapiens; test: Selectivity for human NTMT1 over human NSD2 at 100 uM
How it was run: (§2)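 Panel of 41 PKMTs, PRMTs, DNMTs and NTMT1/2, tested at 100 µM compound in duplicate (n=2).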

Homo sapiens [4] = species: Homo sapiens; test: Selectivity for human NTMT2 over human SUV420H1TV2 at 100 uM; how it was run: as §1
[5] = molecular target: N-terminal Xaa-Pro-Lys N-methyltransferase 2 (Homo sapiens, UniProt Q5VVY1); test: Binding affinity to recombinant human full-length His6-tagged NTMT2 by ITC assay
Chain of N-terminal Xaa-Pro-Lys N-methyltransferase 2 (Q5VVY1 whole entry): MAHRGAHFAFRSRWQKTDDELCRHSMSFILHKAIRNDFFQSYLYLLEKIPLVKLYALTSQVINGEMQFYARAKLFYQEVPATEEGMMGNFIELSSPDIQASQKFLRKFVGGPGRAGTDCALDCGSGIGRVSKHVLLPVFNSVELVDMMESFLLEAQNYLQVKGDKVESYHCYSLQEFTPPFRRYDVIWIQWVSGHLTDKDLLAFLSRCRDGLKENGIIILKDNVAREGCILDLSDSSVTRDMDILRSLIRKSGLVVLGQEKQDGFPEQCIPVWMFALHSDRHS
How it was run: (§3)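 ITC at 25 °C. Purified protein (NTMT1 for line 1, NTMT2 for line 2) in 20 mM Tris-HCl pH 7.5, 150 mM NaCl, 0.5 mM TCEP at 30–50 µM final. Compound at 0.5–1 mM in the same buffer, titrated in as 26 injections of 10 µl, 180 s apart, reference power 15 µcal/sec.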

Homo sapiens [6] = species: Homo sapiens; test: Selectivity for human NTMT1 over human PRDMT1 at 100 uM; how it was run: as §2
Homo sapiens [7] = species: Homo sapiens; test: Selectivity for human NTMT2 over human SMYD2 at 100 uM; how it was run: as §1
Homo sapiens [8] = species: Homo sapiens; test: Selectivity for human NTMT1 over human PRDMT5 at 100 uM; how it was run: as §2
Homo sapiens [9] = species: Homo sapiens; test: Selectivity for human NTMT2 over human PRDMT5/MEP50 complex at 100 uM; how it was run: as §1
Homo sapiens [10] = species: Homo sapiens; test: Selectivity for human NTMT2 over human EZH2 complex at 100 uM; how it was run: as §1
Homo sapiens [11] = species: Homo sapiens; test: Selectivity for human NTMT1 over human PRDM9 at 100 uM; how it was run: as §2
Homo sapiens [12] = species: Homo sapiens; test: Selectivity for human NTMT2 over human PRDMT8 at 100 uM; how it was run: as §1
Homo sapiens [13] = species: Homo sapiens; test: Selectivity for human NTMT2 over human DNMT3b at 100 uM; how it was run: as §1
Homo sapiens [14] = species: Homo sapiens; test: Selectivity for human NTMT1 over human SET8 at 100 uM; how it was run: as §2
Homo sapiens [15] = species: Homo sapiens; test: Selectivity for human NTMT1 over human ASH1L at 100 uM; how it was run: as §2
Homo sapiens [16] = species: Homo sapiens; test: Selectivity for human NTMT1 over human SMYD2 at 100 uM; how it was run: as §2
Homo sapiens [17] = species: Homo sapiens; test: Selectivity for human NTMT1 over GST-tagged human METTL21A at 100 uM; how it was run: as §2
Homo sapiens [18] = species: Homo sapiens; test: Selectivity for human NTMT2 over human GLP at 100 uM; how it was run: as §1
[19] = molecular target: T1, N-terminal Xaa-Pro-Lys N-methyltransferase 1 (Homo sapiens, UniProt Q9BV86); test: Binding affinity to recombinant human full-length His6-tagged NTMT1 (1 to 222 residues) by ITC assay; how it was run: as §3
T1 sequence (Q9BV86 whole entry): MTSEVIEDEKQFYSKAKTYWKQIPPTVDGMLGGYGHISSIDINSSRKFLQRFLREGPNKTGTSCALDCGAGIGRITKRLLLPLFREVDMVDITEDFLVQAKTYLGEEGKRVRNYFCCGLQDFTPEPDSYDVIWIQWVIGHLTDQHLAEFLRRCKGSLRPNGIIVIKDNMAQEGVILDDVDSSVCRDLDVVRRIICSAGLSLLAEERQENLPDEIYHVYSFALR

Homo sapiens [20] = species: Homo sapiens; test: Selectivity for human NTMT2 over human MLL1 complex at 100 uM; how it was run: as §1
Homo sapiens [21] = species: Homo sapiens; test: Selectivity for human NTMT1 over human PRDMT5/MEP50 complex at 100 uM; how it was run: as §2
Homo sapiens [22] = species: Homo sapiens; test: Selectivity for human NTMT2 over human DNMT3a at 100 uM; how it was run: as §1
Homo sapiens [23] = species: Homo sapiens; test: Selectivity for human NTMT1 over human EZH1 complex at 100 uM; how it was run: as §2
[24] = molecular target: T2, N-terminal Xaa-Pro-Lys N-methyltransferase 1 (Homo sapiens) (UniProt Q9BV86); test: Non-competitive inhibition of recombinant human full-length His6-tagged NTMT1 (1 to 222 residues) expressed in Escherichia coli BL21-CodonPlus(DE3)-RIL competent cells pre-incubated for 10 mins in presence of varying levels of SAM and SAHH before fixed level of RCC1-6 addition and measured after 15 mins by fluorescence based SAHH-coupled assay; settings: time 25.0 min
T2 sequence (whole entry): T1 sequence (Q9BV86 whole entry)
How it was run: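 Same SAHH-coupled ThioGlo1 set-up as the substrate series: 25 mM Tris pH 7.4, 50 mM KCl, 10 µM SAHH, 0.2 µM NTMT1, 15 µM ThioGlo1, inhibitor 0–100 µM. […] Triplicate IC50 at each SAM level plotted against [SAM]/Km.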

Homo sapiens [25] = species: Homo sapiens; test: Selectivity for human NTMT2 over human PRDMT7 at 100 uM; how it was run: as §1
Homo sapiens [26] = species: Homo sapiens; test: Selectivity for human NTMT2 over human NSD2 E1099K mutant at 100 uM; how it was run: as §1
Homo sapiens [27] = species: Homo sapiens; test: Selectivity for human NTMT2 over human SET1b complex at 100 uM; how it was run: as §1
Homo sapiens [28] = species: Homo sapiens; test: Selectivity for human NTMT1 over human PRDMT4 at 100 uM; how it was run: as §2
Homo sapiens [29] = species: Homo sapiens; test: Selectivity for human NTMT1 over human DNMT3a at 100 uM; how it was run: as §2
Homo sapiens [30] = species: Homo sapiens; test: Selectivity for human NTMT1 over human DNMT1 at 100 uM; how it was run: as §2
Homo sapiens [31] = species: Homo sapiens; test: Selectivity for human NTMT2 over human SETD2 at 100 uM; how it was run: as §1
Homo sapiens [32] = species: Homo sapiens; test: Selectivity for human NTMT1 over human EZH2 complex at 100 uM; how it was run: as §2
Homo sapiens [33] = species: Homo sapiens; test: Selectivity for human NTMT1 over human GLP at 100 uM; how it was run: as §2
Homo sapiens [34] = species: Homo sapiens; test: Selectivity for human NTMT2 over human SET7/9 at 100 uM; how it was run: as §1
Homo sapiens [35] = species: Homo sapiens; test: Selectivity for human NTMT2 over human ASH1L at 100 uM; how it was run: as §1
Homo sapiens [36] = species: Homo sapiens; test: Selectivity for human NTMT1 over human PRDMT8 at 100 uM; how it was run: as §2
Homo sapiens [37] = species: Homo sapiens; test: Selectivity for human NTMT1 over human PRDMT3 at 100 uM; how it was run: as §2
Homo sapiens [38] = species: Homo sapiens; test: Selectivity for human NTMT2 over human DOT1L at 100 uM; how it was run: as §1
Homo sapiens [39] = species: Homo sapiens; test: Selectivity for human NTMT2 over human SET8 at 100 uM; how it was run: as §1
Homo sapiens [40] = species: Homo sapiens; test: Selectivity for human NTMT1 over human NSD2 T1150A mutant at 100 uM; how it was run: as §2

Selectivity ratio (Homo sapiens [1]): > 100
Selectivity ratio (Homo sapiens [2]): > 100
Selectivity ratio (Homo sapiens [3]): > 100
Selectivity ratio (Homo sapiens [4]): > 100
pKd [5]: 5.43
Selectivity ratio (Homo sapiens [6]): > 100
Selectivity ratio (Homo sapiens [7]): > 100
Selectivity ratio (Homo sapiens [8]): > 100
Selectivity ratio (Homo sapiens [9]): > 100
Selectivity ratio (Homo sapiens [10]): > 100
Selectivity ratio (Homo sapiens [11]): > 100
Selectivity ratio (Homo sapiens [12]): > 100
Selectivity ratio (Homo sapiens [13]): > 100
Selectivity ratio (Homo sapiens [14]): > 100
Selectivity ratio (Homo sapiens [15]): > 100
Selectivity ratio (Homo sapiens [16]): > 100
Selectivity ratio (Homo sapiens [17]): > 100
Selectivity ratio (Homo sapiens [18]): > 100
pKd [19]: 5.52
Selectivity ratio (Homo sapiens [20]): > 100
Selectivity ratio (Homo sapiens [21]): > 100
Selectivity ratio (Homo sapiens [22]): > 100
Selectivity ratio (Homo sapiens [23]): > 100
inhibition [24]: Active
Selectivity ratio (Homo sapiens [25]): > 100
Selectivity ratio (Homo sapiens [26]): > 100
Selectivity ratio (Homo sapiens [27]): > 100
Selectivity ratio (Homo sapiens [28]): > 100
Selectivity ratio (Homo sapiens [29]): > 100
Selectivity ratio (Homo sapiens [30]): > 100
Selectivity ratio (Homo sapiens [31]): > 100
Selectivity ratio (Homo sapiens [32]): > 100
Selectivity ratio (Homo sapiens [33]): > 100
Selectivity ratio (Homo sapiens [34]): > 100
Selectivity ratio (Homo sapiens [35]): > 100
Selectivity ratio (Homo sapiens [36]): > 100
Selectivity ratio (Homo sapiens [37]): > 100
Selectivity ratio (Homo sapiens [38]): > 100
Selectivity ratio (Homo sapiens [39]): > 100
Selectivity ratio (Homo sapiens [40]): > 100
Compound: N=C(N)NCCC[C@H](NC(=O)[C@H](CCCCN)NC(=O)[C@@H]1CCCN1C(=O)Cc1ccc(O)cc1)C(N)=O
